Tests used:
Assay type in all cases: functional, Mesocricetus auratus
[1] = system: Syrian golden hamster; assay: Antihyperlipidemic activity measured by decrease in triglyceride level in golden syrian hamster at 100 mg/kg, po relative to control; design: scale not given: the % may be the effect or the level left
How it was run: (§1)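 Male golden Syrian hamsters (120–130 g), 8 per group, made hyperlipidemic on high fat diet with free access to diet and water throughout. Compound given orally in water from day 4 to day 10 (7 days); HFD hamsters given water only served as controls. On day 10, blood from nonfasted animals was drawn and cooled to 0 C for 15 min. Triglycerides, total cholesterol and HDL cholesterol were measured the same day in plasma without NaF using enzymatic kits.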

[2] = system: Syrian golden hamster; assay: Antihyperlipidemic activity measured by decrease in cholesterol level in golden syrian hamster at 100 mg/kg, po relative to control; design: scale not given: the % may be the effect or the level left; how it was run: as §1
[3] = system: Syrian golden hamster; assay: Antihyperlipidemic activity measured by increase in glycerol level in golden syrian hamster at 100 mg/kg, po relative to control
How it was run: (§2)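 High-fat-diet hyperlipidemic male golden Syrian hamsters (120–130 g, n=8 per group) were dosed orally in water vehicle on days 4–10; water-only HFD hamsters served as controls. On day 10, nonfasted blood was drawn into tubes containing 120 µL NaF (4.5 mg/mL) and chilled to 0 C for 15 min. Glycerol and free fatty acids were assayed in this NaF plasma on a clinical chemistry analyser.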

[4] = system: Syrian golden hamster; assay: Antihyperlipidemic activity measured by increase in free fatty acid level in golden syrian hamster at 100 mg/kg, po relative to control; how it was run: as §2
[5] = system: Syrian golden hamster; assay: Antihyperlipidemic activity measured by increase in HDL/total cholesterol ratio in golden syrian hamster at 100 mg/kg, po relative to control; how it was run: as §1
[6] = system: Syrian golden hamster; assay: Antihyperlipidemic activity measured by triglyceride level in golden syrian hamster at 100 mg/kg, po; how it was run: as §1
[7] = system: Syrian golden hamster; assay: Antihyperlipidemic activity measured by cholesterol level in golden syrian hamster at 100 mg/kg, po; how it was run: as §1
[8] = system: Syrian golden hamster; assay: Antihyperlipidemic activity measured by HDL level in golden syrian hamster at 100 mg/kg, po; how it was run: as §1
[9] = system: Syrian golden hamster; assay: Antihyperlipidemic activity measured by glycerol level in golden syrian hamster at 100 mg/kg, po; how it was run: as §2
[10] = system: Syrian golden hamster; assay: Antihyperlipidemic activity measured by free fatty acid level in golden syrian hamster at 100 mg/kg, po; how it was run: as §2
[11] = system: Syrian golden hamster; assay: Antihyperlipidemic activity measured by HDL/total cholesterol ratio in golden syrian hamster at 100 mg/kg, po; how it was run: as §1
[12] = system: Syrian golden hamster; assay: Antihyperlipidemic activity measured by increase in HDL level in golden syrian hamster at 100 mg/kg, po relative to control; how it was run: as §1
[13] = system: Syrian golden hamster; assay: Antihyperlipidemic activity measured by decrease in glycerol level in golden syrian hamster at 100 mg/kg, po relative to control; design: scale not given: the % may be the effect or the level left; how it was run: as §2
[14] = system: Syrian golden hamster; assay: Antihyperlipidemic activity measured by decrease in triglyceride level in golden syrian hamster at 25 mg/kg relative to control; design: scale not given: the % may be the effect or the level left; how it was run: as §1
[15] = system: Syrian golden hamster; assay: Antihyperlipidemic activity measured by decrease in cholesterol level in golden syrian hamster at 25 mg/kg relative to control; design: scale not given: the % may be the effect or the level left; how it was run: as §1
[16] = system: Syrian golden hamster; assay: Antihyperlipidemic activity measured by decrease in HDL level in golden syrian hamster at 25 mg/kg relative to control; design: scale not given: the % may be the effect or the level left; how it was run: as §1
[17] = system: Syrian golden hamster; assay: Antihyperlipidemic activity measured by decrease in glycerol level in golden syrian hamster at 25 mg/kg relative to control; design: scale not given: the % may be the effect or the level left; how it was run: as §2
[18] = system: Syrian golden hamster; assay: Antihyperlipidemic activity measured by decrease in free fatty acid level in golden syrian hamster at 25 mg/kg relative to control; design: scale not given: the % may be the effect or the level left; how it was run: as §2
[19] = system: Syrian golden hamster; assay: Antihyperlipidemic activity measured by decrease in HDL/total cholesterol ratio in golden syrian hamster at 25 mg/kg relative to control; design: scale not given: the % may be the effect or the level left; how it was run: as §1
[20] = system: Syrian golden hamster; assay: Antihyperlipidemic activity measured by triglyceride level in golden syrian hamster at 25 mg/kg; how it was run: as §1
[21] = system: Syrian golden hamster; assay: Antihyperlipidemic activity measured by cholesterol level in golden syrian hamster at 25 mg/kg; how it was run: as §1
[22] = system: Syrian golden hamster; assay: Antihyperlipidemic activity measured by HDL level in golden syrian hamster at 25 mg/kg; how it was run: as §1
[23] = system: Syrian golden hamster; assay: Antihyperlipidemic activity measured by glycerol level in golden syrian hamster at 25 mg/kg; how it was run: as §2
[24] = system: Syrian golden hamster; assay: Antihyperlipidemic activity measured by free fatty acid level in golden syrian hamster at 25 mg/kg; how it was run: as §2
[25] = system: Syrian golden hamster; assay: Antihyperlipidemic activity measured by HDL/total cholesterol ratio in golden syrian hamster at 25 mg/kg; how it was run: as §1
[26] = system: Syrian golden hamster; assay: Antihyperlipidemic activity measured by decrease in free fatty acid level in golden syrian hamster at 100 mg/kg, po relative to control; design: scale not given: the % may be the effect or the level left; how it was run: as §2
[27] = system: Syrian golden hamster; assay: Antihyperlipidemic activity measured by increase in cholesterol level in golden syrian hamster at 100 mg/kg, po relative to control; how it was run: as §1
[28] = system: Syrian golden hamster; assay: Antihyperlipidemic activity measured by increase in triglyceride level in golden syrian hamster at 100 mg/kg, po relative to control; how it was run: as §1
[29] = system: Syrian golden hamster; assay: Antihyperlipidemic activity measured by decrease in HDL/total cholesterol ratio in golden syrian hamster at 100 mg/kg, po relative to control; design: scale not given: the % may be the effect or the level left; how it was run: as §1
[30] = system: Syrian golden hamster; assay: Antihyperlipidemic activity measured by increase in HDL level in golden syrian hamster at 25 mg/kg relative to control; how it was run: as §1
[31] = system: Syrian golden hamster; assay: Antihyperlipidemic activity measured by increase in HDL/total cholesterol ratio in golden syrian hamster at 25 mg/kg relative to control; how it was run: as §1

Compound | Activity [1] [%] | Activity [2] [%] | Activity [5] [%] | Activity [6] [mM] | Activity [7] [mM] | Activity [8] [mM] | Activity [9] [mM] | Activity [10] [µM] | Ratio [11] | Activity [12] [%] | Activity [13] [%] | Activity [26] [%] | Activity [27] [%] | further results
OC[C@H]1O[C@](O)(CO)[C@@H](O[C@@H]2OC[C@@H](O)[C@@H](O)[C@H]2O)[C@@H]1O | 9 | 23 | 31 | 13.09 | 8.9 | 3.14 | 0.99 | 924.84 | 0.35 |  |  |  |  | Activity [3]: 18%; Activity [4]: 28%
OC[C@H]1O[C@](O)(CO)[C@@H](O[C@@H]2O[C@H](CO)[C@@H](O[C@@H]3O[C@H](CO)[C@@H](O)[C@H](O)[C@H]3O)[C@H](O)[C@H]2O)[C@@H]1O | 58 | 15 | 29 | 6.09 | 9.79 | 3.4 | 0.81 | 726.03 | 0.34 | 10 | 4 |  |  | Activity [14]: 29%; Activity [15]: 5%; Activity [16]: 15%; Activity [17]: 8%; Activity [18]: 10%; Activity [19]: 11%; Activity [20]: 10.23 mM; Activity [21]: 10.97 mM; Activity [22]: 2.64 mM; Activity [23]: 0.77 mM; Activity [24]: 0.648 mM; Ratio [25]: 0.24
OC[C@H]1O[C@](O)(CO)[C@@H](O[C@@H]2OC[C@@H](O)[C@H](O)[C@H]2O)[C@@H]1O | 30 |  |  | 10.08 | 12 | 3.26 | 0.61 | 692.34 | 0.27 | 5 | 28 | 4 |  | 
OC[C@H]1O[C@](O)(CO)[C@@H](O[C@H]2O[C@H](CO)[C@@H](O)[C@H](O)[C@@H]2O)[C@@H]1O | 29 |  | 5 | 10.16 | 15.26 | 4.33 | 0.66 | 510.7 | 0.28 | 40 | 21 | 30 | 32 | 
OC[C@H]1O[C@](O)(CO)[C@@H](O[C@H]2OC[C@@H](O)[C@@H](O)[C@@H]2O)[C@@H]1O |  |  | 7 | 15.26 | 12.04 | 3.49 | 1 | 708.69 | 0.29 | 13 |  |  | 4 | Activity [28]: 6%; Activity [3]: 19%
OC[C@H]1O[C@@H](O[C@H]2[C@H](O)[C@@H](CO)O[C@]2(O)CO)[C@H](O)[C@@H](O)[C@H]1O | 52 |  |  | 6.88 | 17.59 | 3.6 | 0.82 | 450 | 0.21 | 16 |  | 38 | 52 | Activity [29]: 22%
C[C@@H]1O[C@@H](O[C@H]2[C@H](O)[C@@H](CO)O[C@]2(O)CO)[C@H](O)[C@H](O)[C@H]1O |  | 24 | 30 | 14.17 | 8.82 | 3.1 | 1.11 | 833.12 | 0.35 |  |  |  |  | Activity [3]: 32%; Activity [4]: 15%
OC[C@H]1O[C@](O)(CO)[C@@H](O[C@@H]2O[C@H](CO)[C@@H](O[C@H]3O[C@H](CO)[C@@H](O)[C@H](O)[C@H]3O)[C@H](O)[C@H]2O)[C@@H]1O | 11 |  | 12 | 12.76 | 11.38 | 3.43 | 0.82 | 726.74 | 0.3 | 11 |  |  |  | 
OC[C@H]1O[C@@H](O[C@H]2[C@H](O)[C@@H](O)[C@H](O[C@H]3[C@H](O)[C@@H](CO)O[C@]3(O)CO)O[C@@H]2CO)[C@H](O)[C@@H](O)[C@H]1O | 47 | 9 | 25 | 7.61 | 10.55 | 3.55 | 0.75 | 670.62 | 0.34 | 15 | 11 | 8 |  | Activity [14]: 44%; Activity [15]: 5%; Activity [30]: 5%; Activity [17]: 17%; Activity [18]: 21%; Activity [31]: 11%; Activity [20]: 7.96 mM; Activity [21]: 11.02 mM; Activity [22]: 3.28 mM; Activity [23]: 0.7 mM; Activity [24]: 0.572 mM; Ratio [25]: 0.3
OC[C@H]1O[C@@](CO)(O[C@H]2O[C@H](CO)[C@@H](O)[C@H](O)[C@H]2O)[C@@H](O[C@H]2O[C@H](CO)[C@@H](O)[C@H](O)[C@H]2O)[C@@H]1O [MELEZITOSE] | 51 |  | 41 | 6.98 | 13 | 4.95 | 0.71 | 510.7 | 0.38 | 59 | 15 | 30 | 12 | 
OC[C@H]1O[C@H](OC[C@H]2O[C@H](O[C@]3(CO)O[C@H](CO)[C@@H](O)[C@@H]3O)[C@H](O)[C@@H](O)[C@@H]2O)[C@H](O)[C@@H](O)[C@H]1O [RAFFINOSE] | 44 | 35 | 66 | 8.06 | 7.55 | 3.41 | 0.86 | 540.49 | 0.45 | 10 |  | 25 |  | 
